Data from ChEMBL document CHEMBL4725492, “Dioxane-Linked Amide Derivatives as Novel Bacterial Topoisomerase Inhibitors against Gram-Positive Staphylococcus aureus” (ACS Med Chem Lett, 2020).
In brackets after ≈: the same amount, converted by molar mass.

What was measured:
Topoisomerase IV = Topoisomerase IV (Staphylococcus aureus, UniProt P0C1S7+P0C1U9); assay: Inhibition of Staphylococcus aureus topoisomerase-4 assessed as reduction in decatenation of kinetoplast DNA agarose gel electrophoresis method; type: protein-complex assay
[1] = Growth inhibition of human K/VP.5 cells incubated for 48 hrs by sulforhodamine B assay; type: functional
K562 = assay: Growth inhibition of human K562 cells incubated for 48 hrs by sulforhodamine B assay; type: functional
[2] = target: T1, DNA gyrase (Staphylococcus aureus) (UniProt P0A0K8+P20831); assay: Inhibition of Staphylococcus aureus DNA gyrase assessed as double-strand break using relaxed pBR322 as substrate by ethidium bromide-based gel electrophoresis; type: protein-complex assay; details: dose microM 0.0001-20
How it was run: (§1)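 S. aureus gyrase-mediated DNA cleavage: compound was incubated with enzyme and DNA, and products were resolved on an ethidium-stained gel into negatively supercoiled, nicked (single-strand break) and linear (double-strand break) forms. Lane fluorescence was corrected for differential band emission. Percent of each form was calculated, and enzyme-only cleavage was subtracted. Concentrations spanned 0.1 nM–200 μM, with a 20 μM single-point screen. Results are mean ± SD or range.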

[3] = target: Voltage-gated inwardly rectifying potassium channel KCNH2 (Homo sapiens, UniProt Q12809); assay: Inhibition of human ERG; details: human
[4] = target: T1, DNA gyrase (Staphylococcus aureus); assay: Inhibition of Staphylococcus aureus DNA gyrase assessed as single-strand break using relaxed pBR322 as substrate by ethidium bromide-based gel electrophoresis; type: protein-complex assay; how it was run: as §1
DNA gyrase = DNA gyrase (Staphylococcus aureus, UniProt P0A0K8+P20831); assay: Inhibition of Staphylococcus aureus DNA gyrase using relaxed pBR322 as substrate by gel electrophoresis; type: protein-complex assay
Staphylococcus aureus [5] = assay: Antibacterial activity against Staphylococcus aureus USA300 by CLSI based agar dilution method; type: functional
Staphylococcus aureus [6] = assay: Antibacterial activity against Staphylococcus aureus D83N by CLSI based agar dilution method; type: functional
Staphylococcus aureus [7] = assay: Antibacterial activity against Staphylococcus aureus ATCC 29213 by CLSI based agar dilution method; type: functional
Staphylococcus aureus [8] = assay: Antibacterial activity against Staphylococcus aureus 3527 by CLSI based agar dilution method; type: functional
[9] = target: DNA topoisomerase 2-alpha (Homo sapiens, UniProt P11388); assay: Inhibition of human topoisomerase 2alpha relative to control
How it was run: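 Human topoisomerase IIα decatenation activity was tested at a single concentration of 100 μM and reported as percent inhibition.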

COc1ccc2nccc(CC[C@H]3OC[C@H](NC(=O)c4ccc5c(c4)NC(=O)CS5)CO3)c2c1
IC50 (Topoisomerase IV): 700 nM
INH [1]: >200 µM
INH (K562): >200 µM
inhibition [2]: Dose-dependent effect
INH [3]: > 30 µM
inhibition [4]: Dose-dependent effect
IC50 (DNA gyrase): 130 nM
MIC (Staphylococcus aureus [5]): ≤ 0.125 µg/mL
MIC (Staphylococcus aureus [6]): > 64 µg/mL
MIC (Staphylococcus aureus [7]): 0.03 µg/mL (≈ 0.0626 µM)
MIC (Staphylococcus aureus [8]): ≤ 0.125 µg/mL
inhibition (INH) [9]: 37%
